The source made the active and inactive calls.
Assays:
[1] = tested on: Escherichia coli; assay: Antimicrobial activity against Escherichia coli at 100 ug/disc by standard disc dassay; format: functional
[2] = tested on: Bacillus subtilis; assay: Antimicrobial activity against Bacillus subtilis at 100 ug/disc by standard disc dassay; format: functional
[3] = tested on: Staphylococcus aureus; assay: Antimicrobial activity against Staphylococcus aureus at 100 ug/disc by standard disc dassay; format: functional
[4] = tested on: Candida albicans; assay: Antimicrobial activity against Candida albicans at 100 ug/disc by standard disc dassay; format: functional
[5] = tested on: Cryptococcus neoformans; assay: Antimicrobial activity against Cryptococcus neoformans at 100 ug/disc by standard disc dassay; format: functional
[6] = tested on: MDA-MB-231; assay: Cytotoxicity against human MDA-MB-231 cells assessed as reduction in cell viability up to 10 uM by Cell-Titer Glo assay; format: functional, cell-based
Method in brief: (§1)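 Viability read by CellTiter-Glo: reagent added 1:1 to the well medium, plates kept in foil and shaken 2 min at room temperature, paused 2 min, then shaken 2 min more, and luminescence measured. Compounds were tested at concentrations up to 10 μM. Sphaeropsidin A served as positive control and a DMSO blank as negative control.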

[7] = tested on: GLI56; assay: Cytotoxicity against human GLI56 cells assessed as reduction in cell viability up to 10 uM by Cell-Titer Glo assay; format: functional, cell-based; method in brief: as §1
[8] = tested on: D453 (Homo sapiens); assay: Cytotoxicity against human D453 cells assessed as reduction in cell viability up to 10 uM by Cell-Titer Glo assay

Measured: Activity

COC(=O)c1cc(OC)cc(O)c1C(=O)c1cc(C(C)=O)c(O)c(C(=O)c2c(O)cc(OC)cc2C(=O)OC)c1
inactive: all assays above

COC(=O)c1cc(OC)cc(O)c1C1=C2CC3(COc4cc(OC)cc(C(=O)OC)c4C3=O)C(=O)C(C(C)=O)=C2C=C(C)O1 (centres undefined)
inactive: all assays above

COC(=O)c1cc(OC)cc(O)c1C(=O)c1cc(C(C)=O)c2oc3cc(OC)cc(C(=O)OC)c3c(=O)c2c1
inactive: all assays above

Source: ChEMBL document CHEMBL4033608, “Benzophenone and Fimetarone Derivatives from the Coprophilous Fungus Delitschia confertaspora” (J Nat Prod, 2017)
